Experiment [1] relates to HT-29. As to the kind of experiment: Cytotoxicity against human HT-29 cells by MTT assay. The class given is functional, cell-based. In short, it runs like this:
(§1)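 MTT assay on five human tumour lines: HT-29 colon carcinoma, HCT-8 ileocecal adenocarcinoma, Bel-7402 hepatoma, A549 non-small cell lung carcinoma and MCF-7 breast carcinoma.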
In general terms: Formazan colour is commonly taken as a measure of viable cells.

Experiment [2] deals with HCT-8. Nature of the experiment: Cytotoxicity against human HCT8 cells by MTT assay. The class given is functional, cell-based. In short, it runs like this: as §1
The subject of experiment [3] is Bel-7402. As to the kind of experiment: Cytotoxicity against human Bel7402 cells by MTT assay. The class given is functional, cell-based. In short, it runs like this: as §1
In experiment [4] the test system is A549. Nature of the experiment: Cytotoxicity against human A549 cells by MTT assay. The class given is functional, cell-based. In outline:
as §1

For experiment [5], the system named is MCF7. As to the kind of experiment: Cytotoxicity against human MCF7 cells by MTT assay. The class given is functional, cell-based. In short, it runs like this: as §1
In experiment [6] the target is T1, DNA topoisomerase 1 (Homo sapiens) (UniProt P11387).
T1 sequence (whole entry): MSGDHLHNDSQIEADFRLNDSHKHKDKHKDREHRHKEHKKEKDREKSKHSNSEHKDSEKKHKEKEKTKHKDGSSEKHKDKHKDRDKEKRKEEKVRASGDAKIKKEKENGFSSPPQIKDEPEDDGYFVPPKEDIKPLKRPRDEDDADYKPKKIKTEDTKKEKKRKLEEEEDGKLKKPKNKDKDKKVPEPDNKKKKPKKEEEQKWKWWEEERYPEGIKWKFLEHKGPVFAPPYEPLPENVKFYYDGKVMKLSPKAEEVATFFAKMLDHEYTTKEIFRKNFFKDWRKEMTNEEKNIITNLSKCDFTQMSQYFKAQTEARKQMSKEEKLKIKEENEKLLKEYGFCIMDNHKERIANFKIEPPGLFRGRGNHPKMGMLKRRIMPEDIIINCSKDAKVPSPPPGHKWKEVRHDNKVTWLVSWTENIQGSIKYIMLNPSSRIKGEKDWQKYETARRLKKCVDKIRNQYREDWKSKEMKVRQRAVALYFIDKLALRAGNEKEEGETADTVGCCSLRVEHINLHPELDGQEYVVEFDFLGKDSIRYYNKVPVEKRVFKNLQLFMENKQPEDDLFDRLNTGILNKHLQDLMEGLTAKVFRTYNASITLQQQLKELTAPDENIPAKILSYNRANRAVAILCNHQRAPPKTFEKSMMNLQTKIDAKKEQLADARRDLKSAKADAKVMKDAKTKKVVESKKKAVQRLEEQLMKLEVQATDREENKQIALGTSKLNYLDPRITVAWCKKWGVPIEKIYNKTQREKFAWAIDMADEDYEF
Nature of the experiment: Inhibition of topoisomerase 1 assessed as conversion of supercoiled DNA to open circular DNA at 100 uM. In short, it runs like this:
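A commercial TOPO I drug screening kit was used with a supercoiled plasmid DNA substrate. Activity was read as conversion of supercoiled DNA (Form I) to open circular DNA, with camptothecin as reference inhibitor.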

For experiment [7], the system named is HT-29. Nature of the experiment: Decrease in topoisomerase 1 expression in human HT-29 cells at 20 uM after 24 hrs relative to control. The class given is functional, cell-based. In short, it runs like this: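 TOPO I protein level in HT-29 cells was probed after 24 h incubation by the common protocols with a commercial TOPO I antibody. Levels were compared with a control group.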

Experiment [8] has as its system HT-29. As to the kind of experiment: Cell cycle arrest in human HT-29 cells assessed as accumulation of Sub-G1 phase at 20 uM after 24 hrs by flow cytometry relative to control. The class given is functional. In short, it runs like this: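 HT-29 cells were exposed for 24 h. Apoptosis was scored by flow cytometry as the percentage of cells in the Sub-G1 phase, compared against an untreated control group.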
A general note: Flow cytometry measures light scatter and fluorescence of single cells or particles in a stream.

Active and inactive are the calls of the source. The rule behind the calls is not given here.

As a reminder, the IC50 is the concentration at which inhibition is half-maximal. Low readings indicate greater potency, high ones weaker potency. `CC(NC(=O)Cn1c2ccccc2c2c3c(c4c5ccccc5[nH]c4c21)C(=O)N(C)C3=O)C(=O)O` (configuration not stated): the 50% inhibitory concentration (IC50) in experiment [1], in experiment [2], in experiment [3], in experiment [4] and in experiment [5] was above 10 µM in each case.

`CC(C)CC(NC(=O)Cn1c2ccccc2c2c3c(c4c5ccccc5[nH]c4c21)C(=O)N(C)C3=O)C(=O)N1CCN(C)CC1` (configuration not stated): the IC50 in experiment [1] was 1.26 µM; in experiment [2], above 10 µM; in experiment [3], 2.23 µM; in experiment [4], 1.84 µM; in experiment [5], 1.94 µM. Also, the outcome in experiment [6] and in experiment [7] was Active. Besides, in experiment [8], the Activity is on record as 14.33%.

On to `CN1C(=O)c2c(c3c4ccccc4n(CC(=O)NC(Cc4ccccc4)C(=O)O)c3c3[nH]c4ccccc4c23)C1=O` (configuration not stated), for which the concentration for half-maximal inhibition (IC50) in experiment [1], in experiment [2], in experiment [3], in experiment [4] and in experiment [5] was above 10 µM throughout.

As for `CC(C)C(NC(=O)Cn1c2ccccc2c2c3c(c4c5ccccc5[nH]c4c21)C(=O)N(C)C3=O)C(=O)O` (configuration not stated), the IC50 in experiment [1], in experiment [2], in experiment [3], in experiment [4] and in experiment [5] was above 10 µM in each case.

Turning to `CCN1CCN(C(=O)C(CC(C)C)NC(=O)Cn2c3ccccc3c3c4c(c5c6ccccc6[nH]c5c32)C(=O)N(C)C4=O)CC1` (configuration not stated), the 50% inhibitory concentration (IC50) in experiment [1] is 3.48 µM; in experiment [2], above 10 µM; in experiment [3], above 10 µM; in experiment [4], 7.94 µM; in experiment [5], 2.44 µM. In addition, the result in experiment [6] and in experiment [7] was Active. Besides, the Activity in experiment [8] is listed as 8.86%.

Regarding `CC(NC(=O)Cn1c2ccccc2c2c3c(c4c5ccccc5[nH]c4c21)C(=O)N(C)C3=O)C(=O)N1CCOCC1` (configuration not stated), the IC50 in experiment [1], in experiment [2], in experiment [3], in experiment [4] and in experiment [5] was above 10 µM throughout.

`COC(=O)C(NC(=O)Cn1c2ccccc2c2c3c(c4c5ccccc5[nH]c4c21)C(=O)N(C)C3=O)C(C)C` (configuration not stated): the IC50 in experiment [1], in experiment [2], in experiment [3], in experiment [4] and in experiment [5] was above 10 µM each time.

As for `COC(=O)C(C)NC(=O)Cn1c2ccccc2c2c3c(c4c5ccccc5[nH]c4c21)C(=O)N(C)C3=O` (configuration not stated), the IC50 in experiment [1], in experiment [2], in experiment [3], in experiment [4] and in experiment [5] was above 10 µM in each case.

With `COC(=O)CNC(=O)Cn1c2ccccc2c2c3c(c4c5ccccc5[nH]c4c21)C(=O)N(C)C3=O`, the 50% inhibitory concentration (IC50) in experiment [1] is 2.88 µM; in experiment [2], above 10 µM; in experiment [3], above 10 µM; in experiment [4], 2.13 µM; in experiment [5] it was 2.23 µM.

For the molecule `CC(C)C(NC(=O)Cn1c2ccccc2c2c3c(c4c5ccccc5[nH]c4c21)C(=O)N(C)C3=O)C(=O)N1CCOCC1` (configuration not stated), the half-inhibitory concentration (IC50) in experiment [1] is 2.66 µM; in experiment [2], above 10 µM; in experiment [3], above 10 µM; in experiment [4], 5.11 µM; in experiment [5] it was above 10 µM. Further, the outcome in experiment [6] and in experiment [7] was Active. Moreover, the Activity in experiment [8] is recorded as 2.49%.

On to `COC(=O)C(Cc1ccccc1)NC(=O)Cn1c2ccccc2c2c3c(c4c5ccccc5[nH]c4c21)C(=O)N(C)C3=O` (configuration not stated), for which the IC50 in experiment [1], in experiment [2], in experiment [3], in experiment [4] and in experiment [5] was above 10 µM throughout.

With `CC(C)CC(NC(=O)Cn1c2ccccc2c2c3c(c4c5ccccc5[nH]c4c21)C(=O)N(C)C3=O)C(=O)O` (configuration not stated), the IC50 in experiment [1], in experiment [2], in experiment [3], in experiment [4] and in experiment [5] was above 10 µM throughout.

Consider `CCN1CCN(C(=O)C(Cc2ccccc2)NC(=O)Cn2c3ccccc3c3c4c(c5c6ccccc6[nH]c5c32)C(=O)N(C)C4=O)CC1` (configuration not stated), for which the IC50 was 2.88 µM in experiment [1]; 1.09 µM in experiment [2]; 1.91 µM in experiment [3]; 1.86 µM in experiment [4]; 1.91 µM in experiment [5]. The result in experiment [6] and in experiment [7] was Active. In addition, the Activity in experiment [8] is 10.3%.

With `CN1C(=O)c2c(c3c4ccccc4n(CC(=O)NCC(=O)O)c3c3[nH]c4ccccc4c23)C1=O`, the half-maximal inhibitory concentration (IC50) in experiment [1], in experiment [2], in experiment [3], in experiment [4] and in experiment [5] was above 10 µM each time.

Turning to `CN1C(=O)c2c(c3c4ccccc4n([C@@H]4O[C@H](CO)[C@@H](O)[C@H](O)[C@H]4O)c3c3[nH]c4ccccc4c23)C1=O`, the IC50 was 7.44 µM in experiment [1]; above 10 µM in experiment [2]; 6.68 µM in experiment [3]; above 10 µM in experiment [4]; above 10 µM in experiment [5].

Consider `COC(=O)C(CC(C)C)NC(=O)Cn1c2ccccc2c2c3c(c4c5ccccc5[nH]c4c21)C(=O)N(C)C3=O` (configuration not stated), for which the concentration for half-maximal inhibition (IC50) in experiment [1], in experiment [2], in experiment [3], in experiment [4] and in experiment [5] was above 10 µM throughout.

The values are drawn from ChEMBL document CHEMBL1154523, “Design and synthesis of N-methylmaleimide indolocarbazole bearing modified 2-acetamino acid moieties as Topoisomerase I inhibitors” (Bioorg Med Chem Lett, 2009).
